From ChEMBL document CHEMBL3758106, “Antitumor Activity of Americanin A Isolated from the Seeds of Phytolacca americana by Regulating the ATM/ATR Signaling Pathway and the Skp2-p27 Axis in Human Colon Cancer Cells” (J Nat Prod, 2015)
The source made the active and inactive calls. The calls are words filed in the database; no cut-off is given here.

Key:
HCT-116 [1] = assay: Induction of cell cycle arrest in human HCT116 cells assessed as accumulation at G0/G1 phase at 30 uM after 48 hrs by propidium iodide staining-based flow cytometric analysis in presence of RNase A (reference value: 54.3%); assay type: functional
HCT-116 [2] = assay: Induction of apoptosis in human HCT116 cells assessed as viable cells at 7.5 uM after 48 hrs by annexin V-FITC/propidium iodide staining-based flow cytometric analysis (reference value: 91.2%); assay type: functional; details: HCT-116, 48 h, read-out: Activity
HCT-116 [3] = assay: Induction of apoptosis in human HCT116 cells assessed as early apoptotic cells at 7.5 uM after 48 hrs by annexin V-FITC/propidium iodide staining-based flow cytometric analysis (reference value: 1.6%); assay type: functional
HCT-116 [4] = assay: Induction of apoptosis in human HCT116 cells assessed as dead cells at 15 uM after 48 hrs by annexin V-FITC/propidium iodide staining-based flow cytometric analysis (reference value: 2%); assay type: functional
HCT-116 [5] = assay: Induction of apoptosis in human HCT116 cells assessed as late apoptotic cells at 30 uM after 48 hrs by annexin V-FITC/propidium iodide staining-based flow cytometric analysis (reference value: 5.2%); assay type: functional
HCT-116 [6] = assay: Induction of apoptosis in human HCT116 cells assessed as early apoptotic cells at 30 uM after 48 hrs by annexin V-FITC/propidium iodide staining-based flow cytometric analysis (reference value: 1.6%); assay type: functional
HCT-116 [7] = assay: Induction of apoptosis in human HCT116 cells assessed as viable cells at 30 uM after 48 hrs by annexin V-FITC/propidium iodide staining-based flow cytometric analysis (reference value: 87.4%); assay type: functional; details: HCT-116, 48 h, read-out: Activity
HCT-116 [8] = assay: Induction of apoptosis in human HCT116 cells assessed as cleaved caspase 8 level at 30 uM up to 24 hrs by Western blot analysis; assay type: functional, cell-based
HCT-116 [9] = assay: Induction of apoptosis in human HCT116 cells assessed as cleaved caspase 8 level at 30 uM up to 24 hrs by Western blot analysis in presence of NAC; assay type: functional, cell-based
[10] = Antitumor activity against human HCT116 cells xenografted in nude mouse assessed as tumor growth inhibition at 5 mg/kg, ip administered 3 times per week measured on day 41; assay type: functional; details: HCT-116, ip, 984 h, read-out: TGI
Procedure, shortened: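 Nude mice given 2 × 10^6 HCT116 cells subcutaneously in flank; at ~120 mm3 randomised, six per group; ip dosing in 200 μL, test agent 5 or 10 mg/kg three times weekly, irinotecan 10 mg/kg once weekly; tumour volume measured twice weekly to day 41; body weight tracked for toxicity.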

[11] = Downregulation of phosphorylated cyclin B1 at Ser147 expression in human HCT116 cells at 7.5 to 30 uM after 24 hrs by Western blot analysis; assay type: functional, cell-based; details: HCT-116
Procedure, shortened: (§1)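 HCT116 cells exposed 24 h in complete medium; lysed in RIPA buffer (pH 8.0), protein by BCA, equal loads run on 8–13% SDS-PAGE, PVDF transfer, blocked in 5% BSA/TBST, primary antibodies overnight at 4 °C, HRP secondaries 2 h RT, ECL detection; β-actin as loading control.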

[12] = target: Serine-protein kinase ATM/ATR (Homo sapiens) (UniProt Q13315+Q13535); assay: Activation of ATM/ATR in human HCT116 cells assessed as downregulation of cdc25C level after 24 hrs by Western blot analysis; assay type: cell-based; details: HCT-116; procedure, shortened: as §1
HCT-116 [13] = assay: Increase in Cul-1 expression in human HCT116 cells after 24 hrs by western blot analysis; assay type: functional, cell-based; procedure, shortened: as §1
CAKI-1 = assay: Antiproliferative activity against human CAKI-1 cells after 24 to 72 hrs by SRB assay; assay type: functional, cell-based
Procedure, shortened: (§2)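 Cells grown in 96-well plates (RPMI 1640; MRC-5 in MEM, 10% FBS, antibiotics) with compound […]; fixed in 10% TCA 30 min at 4 °C, stained 0.4% SRB in 1% acetic acid 1 h, dye dissolved in 10 mM Tris pH 10.0, A515 read; viability as % of solvent control, IC50 by nonlinear regression; mean of three independent experiments.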

K562 = assay: Antiproliferative activity against human K562 cells after 24 to 72 hrs by SRB assay; assay type: functional, cell-based; procedure, shortened: as §2
[14] = (§3) Antiproliferative activity against human HCT116 cells after 24 to 72 hrs by SRB assay; assay type: functional, cell-based; details: HCT-116; procedure, shortened: as §2
HCT-116 [15] = assay: as §3; assay type: functional, cell-based; procedure, shortened: as §2
RKO = assay: Antiproliferative activity against human RKO cells after 24 to 72 hrs by SRB assay; assay type: functional, cell-based; procedure, shortened: as §2
HCT-116 [16] = assay: Induction of cell cycle arrest in human HCT116 cells assessed as accumulation at G0/G1 phase at 7.5 uM after 24 hrs by propidium iodide staining-based flow cytometric analysis in presence of RNase A (reference value: 64.6%); assay type: functional

For O=C/C=C/c1ccc2c(c1)O[C@@H](CO)[C@H](c1ccc(O)c(O)c1)O2 [AMERICANIN A], the Activity (HCT-116 [1]) was 16.4%, the viability at 7.5 µM (HCT-116 [2]) was 84.6% and the Activity (HCT-116 [3]) was 3%. It also gave an Activity (HCT-116 [4]) of 0.4%, an Activity (HCT-116 [5]) of 18.9% and an Activity (HCT-116 [6]) of 32.8%. For the same molecule, the viability at 30 µM (HCT-116 [7]) was 51.4%, the Activity (HCT-116 [8]) was “Active” and the Activity (HCT-116 [9]) was “inactive”. The inhibition in vivo at 5 mg/kg [10] was 45%, the Activity [11] was “Active” and the Activity [12] was “Dose-dependent effect”. The Activity (HCT-116 [13]) was “Active”, the IC50 (CAKI-1) was 66.4 µM and the IC50 (K562) was 12.9 µM. The IC50 [14] was 7.6 µM, the Activity (HCT-116 [15]) was “Dose-dependent effect” and the IC50 (RKO) was 24.4 µM. For the same molecule, the Activity (HCT-116 [16]) was 55.4%.
